Tests used:
[1] = target: Dicer-mediated pre-let-7d maturation (Homo sapiens, UniProt Q9UPY3); assay: Selectivity: Dicer-mediated pre-let-7d maturation; assay type: biochemical; conditions: compound at 100 µM
[2] = target: eIF4E−4E-BP1 protein-protein interaction (Homo sapiens, UniProt P06730); assay: Selectivity: cat-ELCCA of the eIF4E−4E-BP1 protein-protein interaction; assay type: binding; conditions: compound at 100 µM
[3] = target: T1, pre-let-7d−Lin28 interaction (Mus musculus, UniProt Q8K3Y3); assay: electrophoretic mobility shift assay; assay type: binding, murine; conditions: pre-let-7d with Lin28, dose response
T1 sequence (Q8K3Y3 2-209): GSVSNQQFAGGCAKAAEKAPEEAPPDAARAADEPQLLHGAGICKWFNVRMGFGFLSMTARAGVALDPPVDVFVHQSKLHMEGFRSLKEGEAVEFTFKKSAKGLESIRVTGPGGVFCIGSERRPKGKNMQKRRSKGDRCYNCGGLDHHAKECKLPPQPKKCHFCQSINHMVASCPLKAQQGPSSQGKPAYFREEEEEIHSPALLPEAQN

biotinylated pre-let-7d = assay: SPR binding to biotinylated pre-let-7d; conditions: 100, 50, 25, 12.5 and 6.25 µM
[4] = target: T2, pre-let-7d–Lin28A interaction (Mus musculus, UniProt Q8K3Y3); assay: cat-ELCCA of the pre-let-7d–Lin28A interaction; assay type: binding, murine
T2 sequence (Q8K3Y3 2-209): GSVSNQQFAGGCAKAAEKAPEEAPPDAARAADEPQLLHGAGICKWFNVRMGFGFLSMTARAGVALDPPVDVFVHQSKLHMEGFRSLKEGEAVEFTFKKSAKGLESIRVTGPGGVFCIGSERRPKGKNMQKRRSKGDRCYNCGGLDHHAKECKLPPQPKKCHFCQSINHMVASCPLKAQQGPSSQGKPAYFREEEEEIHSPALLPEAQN
Outline: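 Murine Lin28A, expressed as an N-terminal HaloTag fusion and biotin-labelled, was immobilised in streptavidin-coated wells. Wells were then incubated with pre-let-7d bearing a 5′-trans-cyclooctene click handle. Bound RNA was detected by click reaction with methyltetrazine-labelled HRP, then HRP substrate, with chemiluminescence as read-out. Washing steps were included.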

[5] = target: T3, HaloTag-mLin28A (biotinylated) (Mus musculus, UniProt Q8K3Y3 1-209); assay: cat-ELCCA
T3 sequence: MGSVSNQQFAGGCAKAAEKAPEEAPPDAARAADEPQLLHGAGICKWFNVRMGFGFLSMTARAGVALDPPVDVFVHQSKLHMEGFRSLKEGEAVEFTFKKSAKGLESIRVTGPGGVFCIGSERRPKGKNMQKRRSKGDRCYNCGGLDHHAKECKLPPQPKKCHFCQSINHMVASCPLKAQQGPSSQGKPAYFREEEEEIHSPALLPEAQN

eIF4E−4E-BP1 protein-protein interaction, sequence (P06730 whole entry): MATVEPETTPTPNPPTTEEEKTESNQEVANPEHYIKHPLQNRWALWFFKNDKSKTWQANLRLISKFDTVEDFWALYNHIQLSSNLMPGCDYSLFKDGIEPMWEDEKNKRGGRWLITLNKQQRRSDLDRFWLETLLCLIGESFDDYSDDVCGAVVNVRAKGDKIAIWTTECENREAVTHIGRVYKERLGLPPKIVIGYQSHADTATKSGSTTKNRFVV
Dicer-mediated pre-let-7d maturation, sequence (Q9UPY3 whole entry): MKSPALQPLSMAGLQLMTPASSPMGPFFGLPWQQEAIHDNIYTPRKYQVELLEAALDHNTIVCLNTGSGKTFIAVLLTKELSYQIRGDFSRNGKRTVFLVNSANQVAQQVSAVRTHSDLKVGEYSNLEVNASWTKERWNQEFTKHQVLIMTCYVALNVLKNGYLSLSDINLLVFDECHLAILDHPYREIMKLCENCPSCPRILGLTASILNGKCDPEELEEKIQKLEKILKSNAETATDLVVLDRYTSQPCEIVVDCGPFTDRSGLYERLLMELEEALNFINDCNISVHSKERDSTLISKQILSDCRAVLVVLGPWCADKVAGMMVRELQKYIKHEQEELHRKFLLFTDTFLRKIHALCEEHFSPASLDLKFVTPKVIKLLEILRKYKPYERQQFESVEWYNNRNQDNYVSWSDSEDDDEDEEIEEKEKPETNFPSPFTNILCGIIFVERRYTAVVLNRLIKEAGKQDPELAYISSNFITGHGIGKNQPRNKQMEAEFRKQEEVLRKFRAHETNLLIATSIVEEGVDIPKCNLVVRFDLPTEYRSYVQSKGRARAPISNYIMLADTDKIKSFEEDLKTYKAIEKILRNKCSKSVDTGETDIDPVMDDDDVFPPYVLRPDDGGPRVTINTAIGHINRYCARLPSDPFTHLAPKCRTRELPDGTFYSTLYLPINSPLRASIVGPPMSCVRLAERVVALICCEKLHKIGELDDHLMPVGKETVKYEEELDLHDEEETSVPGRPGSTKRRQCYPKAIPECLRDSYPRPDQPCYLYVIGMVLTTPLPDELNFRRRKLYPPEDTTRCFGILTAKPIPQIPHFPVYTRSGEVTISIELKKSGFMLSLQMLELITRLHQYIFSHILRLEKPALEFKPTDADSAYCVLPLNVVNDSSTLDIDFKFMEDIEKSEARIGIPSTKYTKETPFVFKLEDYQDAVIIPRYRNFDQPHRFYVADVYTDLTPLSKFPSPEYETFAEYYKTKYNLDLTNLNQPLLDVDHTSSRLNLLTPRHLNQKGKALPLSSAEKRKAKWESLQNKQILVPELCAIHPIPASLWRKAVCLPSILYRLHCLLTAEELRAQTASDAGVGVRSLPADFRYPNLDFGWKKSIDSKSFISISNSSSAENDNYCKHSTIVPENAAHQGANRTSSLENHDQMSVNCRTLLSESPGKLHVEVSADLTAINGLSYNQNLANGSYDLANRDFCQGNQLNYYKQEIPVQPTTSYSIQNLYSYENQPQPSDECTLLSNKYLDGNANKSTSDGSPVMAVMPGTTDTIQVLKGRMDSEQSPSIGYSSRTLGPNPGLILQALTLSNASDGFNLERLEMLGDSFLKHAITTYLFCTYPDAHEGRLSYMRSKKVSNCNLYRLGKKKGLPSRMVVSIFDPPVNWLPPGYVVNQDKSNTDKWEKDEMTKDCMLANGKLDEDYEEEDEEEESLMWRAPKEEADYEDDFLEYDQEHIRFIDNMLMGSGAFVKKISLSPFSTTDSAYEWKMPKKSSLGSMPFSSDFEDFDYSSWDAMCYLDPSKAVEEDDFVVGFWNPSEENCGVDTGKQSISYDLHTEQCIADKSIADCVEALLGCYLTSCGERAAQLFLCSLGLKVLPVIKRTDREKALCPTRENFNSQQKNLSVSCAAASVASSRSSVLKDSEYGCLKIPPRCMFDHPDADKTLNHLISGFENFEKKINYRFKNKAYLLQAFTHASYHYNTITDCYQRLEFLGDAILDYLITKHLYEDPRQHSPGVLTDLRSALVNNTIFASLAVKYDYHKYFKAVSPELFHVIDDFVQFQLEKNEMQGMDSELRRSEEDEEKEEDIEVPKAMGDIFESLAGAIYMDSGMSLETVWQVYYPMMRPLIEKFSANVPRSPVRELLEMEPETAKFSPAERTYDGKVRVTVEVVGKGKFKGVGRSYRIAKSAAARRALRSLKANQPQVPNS

Cc1ccc(S(=O)(=O)Nc2ccc(F)cc2NS(=O)(=O)c2ccc(C)cc2)cc1 [CCG-233094]
inhibition of Dicer-mediated pre-let-7d maturation [1]: insignificant inhibition | inhibition of cat-ELCCA-based PPI assay [2]: insignificant inhibition | activity in EMSA [3]: concentration-responsive activity | binding to pre-let-7d (SPR) (biotinylated pre-let-7d): not pre-let-7d

Cc1ccc(S(=O)(=O)Nc2ccc(C)cc2NS(=O)(=O)c2cccc(C(F)(F)F)c2)cc1 [CCG-234459]
inhibition of Dicer-mediated pre-let-7d maturation [1]: insignificant inhibition | inhibition of cat-ELCCA-based PPI assay [2]: insignificant inhibition | activity in EMSA [3]: concentration-responsive activity | binding to pre-let-7d (SPR) (biotinylated pre-let-7d): not pre-let-7d

Nc1ccccc1NS(=O)(=O)c1ccccc1 [Compound 3]
activity (inhibition of pre-let-7d–Lin28A) [4]: inactive

O=S(=O)(Nc1cccc(NS(=O)(=O)c2ccccc2)c1)c1ccccc1 [Compound 4, N,N′-(1,3-phenylene)dibenzenesulfonamide]
activity (inhibition of pre-let-7d–Lin28A) [4]: inactive

O=S(=O)(c1ccccc1)N1CCN(S(=O)(=O)c2ccccc2)c2ccccc21 [Compound 5]
activity (inhibition of pre-let-7d–Lin28A) [4]: inactive

O=C(Nc1ccccc1NC(=O)c1ccccc1)c1ccccc1 [Compound 6]
activity (inhibition of pre-let-7d–Lin28A) [4]: inactive

B1: 5'-TCO-pre-let-7d (structured_RNA)
RNA: AGAGGUAGUAGGUUGCAUAGUUUUAGGGCAGGGAUUUUGCCCACAAGGAGGUAACUAUACGACCUGCUGCCUUUCU
modifications: 5'-phosphate pentylamine (N5) linked to TCO-PEG4
Kd [5]: 106 nM

— paper PMC6004563 (ACS Medicinal Chemistry Letters, 2018)
